Measured values as given in ChEMBL document CHEMBL2321840, “Synthesis and structure-activity relationships of indazole arylsulfonamides as allosteric CC-chemokine receptor 4 (CCR4) antagonists” (J Med Chem, 2013).
≈ marks a conversion by molar mass, not a printed value.

Experiments:
in vivo [1] = conditions: CD, rat, iv, 1 mg/kg
Rattus norvegicus = experiment: Cardiotoxicity in rat at 30 to 300 mg/kg, po; format: toxicity, organism-based; set-up: dose 30-300 mg/kg, route oral; conditions: in vivo
Method in brief: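 Conscious rats were given oral doses of 30, 100 and 300 mg/kg. Body temperature, cardiovascular and electrocardiographic parameters were monitored.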

[2] = Lipophilicity, log D of the compound by chromatographic analysis; format: physicochemical
Method in brief: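 Chromatographic log D measured at pH 7.4.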

[3] = target: C-C chemokine receptor type 2 (Homo sapiens, UniProt P41597); experiment: Antagonist activity at CCR2 receptor (unknown origin) by [35S]GTPgammaS binding assay; format: functional
C-C chemokine receptor type 2, sequence (P41597 whole entry): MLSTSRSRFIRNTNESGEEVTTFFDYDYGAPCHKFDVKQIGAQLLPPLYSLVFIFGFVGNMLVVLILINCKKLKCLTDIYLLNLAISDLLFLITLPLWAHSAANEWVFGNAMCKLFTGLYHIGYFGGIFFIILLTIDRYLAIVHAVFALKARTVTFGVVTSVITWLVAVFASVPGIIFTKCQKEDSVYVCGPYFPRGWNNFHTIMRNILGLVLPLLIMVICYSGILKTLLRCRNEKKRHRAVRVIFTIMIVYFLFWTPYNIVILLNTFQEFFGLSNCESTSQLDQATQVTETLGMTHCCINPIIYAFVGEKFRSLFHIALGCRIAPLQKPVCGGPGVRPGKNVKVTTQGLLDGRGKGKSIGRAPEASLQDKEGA

[4] = Plasma protein binding in human by equilibrium dialysis technique; format: ADME, cell-free; conditions: read-out: PPB (converted)
Method in brief: (§1)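 Rapid equilibrium dialysis in CD rat, beagle dog or human plasma, with compound at a nominal 1 μg/mL; n = 3.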

Salmonella typhimurium = experiment: Genotoxicity in Salmonella typhimurium by Ames test; format: toxicity, organism-based; conditions: salmonella enterica subsp. enterica serovar typhimurium
[5] = Chemical stability of the compound in PBS using DMSO at pH 7.4 after 100 hrs by NMR analysis; format: physicochemical; conditions: buffer, pH 7.4, 100 h
[6] = Equilibrium solubility of the compound in Britton-Robinson buffer at pH 2 after 24 hrs by HPLC analysis; format: physicochemical
Method in brief: (§2)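 Solid compound was equilibrated 24 h in Britton–Robinson buffer at the stated pH. Dissolved compound was quantified by HPLC.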

[7] = Equilibrium solubility of the compound in fed-state simulated intestinal fluid at pH 6.5 after 24 hrs by HPLC analysis; format: physicochemical
Method in brief: (§3)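 Solid compound was equilibrated 24 h in the stated medium: water, SGF pH 1.6, FeSSIF pH 6.5, FaSSIF pH 6.5 or saline. Dissolved compound was quantified by HPLC.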

[8] = target: T1, C-X-C chemokine receptor type 1 (Homo sapiens, UniProt P25024); experiment: Antagonist activity at CXCR1 receptor (unknown origin) by [35S]GTPgammaS binding assay; format: functional
T1 sequence (P25024 whole entry): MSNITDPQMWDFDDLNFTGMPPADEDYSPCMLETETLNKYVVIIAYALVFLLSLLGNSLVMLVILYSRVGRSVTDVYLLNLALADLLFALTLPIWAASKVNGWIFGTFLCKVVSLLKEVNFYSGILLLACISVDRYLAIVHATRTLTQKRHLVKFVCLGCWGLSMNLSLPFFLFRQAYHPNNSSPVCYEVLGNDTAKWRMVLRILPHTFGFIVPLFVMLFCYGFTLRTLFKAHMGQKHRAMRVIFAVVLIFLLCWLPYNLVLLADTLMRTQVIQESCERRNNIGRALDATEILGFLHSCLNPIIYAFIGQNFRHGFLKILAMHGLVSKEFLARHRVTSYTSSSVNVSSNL

[9] = Dissociation constant, pKa of the compound; format: physicochemical
[10] = target: C-C chemokine receptor type 5 (Homo sapiens, UniProt P51681); experiment: Antagonist activity at CCR5 receptor (unknown origin) by [35S]GTPgammaS binding assay; format: functional
C-C chemokine receptor type 5, sequence (P51681 whole entry): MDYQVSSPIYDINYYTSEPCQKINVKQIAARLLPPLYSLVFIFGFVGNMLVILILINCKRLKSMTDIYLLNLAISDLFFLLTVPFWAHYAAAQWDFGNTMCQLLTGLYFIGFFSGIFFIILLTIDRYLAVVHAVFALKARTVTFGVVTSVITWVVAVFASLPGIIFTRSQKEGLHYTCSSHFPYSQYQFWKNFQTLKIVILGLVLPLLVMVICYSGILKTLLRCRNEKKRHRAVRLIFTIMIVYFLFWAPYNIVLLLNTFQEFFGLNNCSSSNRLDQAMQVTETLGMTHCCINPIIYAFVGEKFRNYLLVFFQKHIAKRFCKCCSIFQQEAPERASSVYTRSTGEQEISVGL

[11] = Oral bioavailability in CD rat at 10 mg/kg administered as suspension; format: ADME, organism-based; conditions: in vivo
[12] = Equilibrium solubility of the compound in simulated gastric fluid at pH 1.6 after 24 hrs by HPLC analysis; format: physicochemical
Method in brief: as §3

[13] = target: C-C chemokine receptor type 8 (Homo sapiens, UniProt P51685); experiment: Antagonist activity at CCR8 receptor (unknown origin) by [35S]GTPgammaS binding assay; format: functional
C-C chemokine receptor type 8, sequence (P51685 whole entry): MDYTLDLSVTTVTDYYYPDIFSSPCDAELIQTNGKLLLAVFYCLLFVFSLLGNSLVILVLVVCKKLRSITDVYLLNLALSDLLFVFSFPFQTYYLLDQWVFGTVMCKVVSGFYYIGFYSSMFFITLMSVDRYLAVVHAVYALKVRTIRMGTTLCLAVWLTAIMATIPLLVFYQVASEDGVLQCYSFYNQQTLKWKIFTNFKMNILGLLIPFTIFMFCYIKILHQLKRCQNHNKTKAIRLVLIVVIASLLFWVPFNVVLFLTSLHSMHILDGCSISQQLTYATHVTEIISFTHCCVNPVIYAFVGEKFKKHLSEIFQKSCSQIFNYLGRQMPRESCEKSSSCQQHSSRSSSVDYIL

[14] = Equilibrium solubility of the compound in saline after 24 hrs by HPLC analysis; format: physicochemical
Method in brief: as §3

Oryctolagus cuniculus = species on record: Oryctolagus cuniculus; experiment: Cardiotoxicity in rabbit assessed as effect on cardiac repolarization; format: toxicity, Heart
[15] = Equilibrium solubility of the compound in Britton-Robinson buffer at pH 8 after 24 hrs by HPLC analysis; format: physicochemical
Method in brief: as §2

[16] = Plasma protein binding in Beagle dog by equilibrium dialysis technique; format: ADME, cell-free, Canis lupus familiaris; conditions: read-out: PPB
Method in brief: as §1

[17] = Equilibrium solubility of the compound in Britton-Robinson buffer at pH 10 after 24 hrs by HPLC analysis; format: physicochemical
Method in brief: as §2

[18] = Chemical stability of the compound in PBS using MeOH at pH 7.4 by NMR analysis; format: physicochemical; conditions: buffer
in vivo [19] = conditions: beagle, dog, iv, 0.5 mg/kg
[20] = Equilibrium solubility of the compound in water after 24 hrs by HPLC analysis; format: physicochemical
Method in brief: as §3

[21] = target: T2, Solute carrier organic anion transporter family member 1B1 (Homo sapiens, UniProt Q9Y6L6); experiment: Antagonist activity at OATP1B1 (unknown origin) by [35S]GTPgammaS binding assay; format: functional
T2 sequence (Q9Y6L6 whole entry): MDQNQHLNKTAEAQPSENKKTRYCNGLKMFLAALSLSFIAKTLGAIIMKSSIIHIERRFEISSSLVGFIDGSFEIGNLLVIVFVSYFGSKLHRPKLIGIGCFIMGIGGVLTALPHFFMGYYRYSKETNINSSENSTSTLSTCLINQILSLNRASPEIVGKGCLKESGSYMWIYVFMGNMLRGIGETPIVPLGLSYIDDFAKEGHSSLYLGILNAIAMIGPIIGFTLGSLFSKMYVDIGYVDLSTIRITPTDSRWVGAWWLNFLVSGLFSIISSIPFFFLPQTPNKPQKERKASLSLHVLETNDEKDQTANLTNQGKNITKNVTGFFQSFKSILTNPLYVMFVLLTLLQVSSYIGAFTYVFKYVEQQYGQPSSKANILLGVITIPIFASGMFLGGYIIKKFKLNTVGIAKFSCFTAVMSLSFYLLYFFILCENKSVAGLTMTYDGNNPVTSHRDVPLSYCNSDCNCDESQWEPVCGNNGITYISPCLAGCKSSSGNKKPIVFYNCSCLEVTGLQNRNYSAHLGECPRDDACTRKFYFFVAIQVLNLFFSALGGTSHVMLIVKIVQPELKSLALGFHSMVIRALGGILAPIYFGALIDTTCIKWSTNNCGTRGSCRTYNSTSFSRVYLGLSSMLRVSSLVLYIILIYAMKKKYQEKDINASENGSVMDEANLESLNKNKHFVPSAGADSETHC

[22] = target: T3, C-C chemokine receptor type 10 (Homo sapiens, UniProt P46092); experiment: Antagonist activity at CCR10 receptor (unknown origin) by [35S]GTPgammaS binding assay; format: functional
T3 sequence (P46092 whole entry): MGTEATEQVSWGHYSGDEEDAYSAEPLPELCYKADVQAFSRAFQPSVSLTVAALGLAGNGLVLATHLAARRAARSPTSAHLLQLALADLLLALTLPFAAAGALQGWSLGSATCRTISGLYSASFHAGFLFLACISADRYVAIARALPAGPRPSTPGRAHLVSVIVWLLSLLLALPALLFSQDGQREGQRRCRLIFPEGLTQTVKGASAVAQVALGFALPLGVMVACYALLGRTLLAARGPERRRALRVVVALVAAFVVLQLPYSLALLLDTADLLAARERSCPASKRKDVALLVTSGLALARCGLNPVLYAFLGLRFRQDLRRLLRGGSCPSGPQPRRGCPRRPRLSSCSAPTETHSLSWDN

[23] = target: Acetylcholine receptor subunit alpha (Homo sapiens) (UniProt P02708); experiment: Antagonist activity at nAChR alpha1 (unknown origin) by [35S]GTPgammaS binding assay; format: functional
Acetylcholine receptor subunit alpha (Homo sapiens), sequence (P02708 whole entry): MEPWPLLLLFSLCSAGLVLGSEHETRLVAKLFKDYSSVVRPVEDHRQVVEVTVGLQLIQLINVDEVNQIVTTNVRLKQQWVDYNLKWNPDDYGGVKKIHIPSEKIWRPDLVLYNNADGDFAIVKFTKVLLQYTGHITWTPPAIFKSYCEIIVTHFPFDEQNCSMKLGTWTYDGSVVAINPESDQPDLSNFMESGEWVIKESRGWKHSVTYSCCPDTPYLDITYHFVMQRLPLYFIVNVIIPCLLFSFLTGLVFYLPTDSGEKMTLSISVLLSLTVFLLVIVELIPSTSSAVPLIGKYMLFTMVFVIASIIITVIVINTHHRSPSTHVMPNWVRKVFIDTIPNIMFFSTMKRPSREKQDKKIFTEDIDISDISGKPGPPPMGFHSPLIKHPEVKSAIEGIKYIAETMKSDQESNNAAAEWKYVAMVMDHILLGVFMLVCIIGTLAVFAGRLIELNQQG

- half-life (in vivo [1]): 2.5 h
- chromatographic logD [2]: 4.3
- IC50 [3]: > 10 µM
- fraction unbound [4]: 0.01
- Stability [5]: Stable
- solubility thermodynamic at 24 h [6]: 3 µg/mL (≈ 5.46 µM)
- solubility thermodynamic at 24 h [7]: 23 µg/mL (≈ 41.9 µM)
- IC50 [8]: > 10 µM
- pKa [9]: 6.54
- IC50 [10]: 6.31 µM
- bioavailability [11]: 80%
- solubility thermodynamic at 24 h [12]: 1 µg/mL (≈ 1.82 µM)
- IC50 [13]: > 10 µM
- solubility thermodynamic at 24 h [14]: 73 µg/mL (≈ 133 µM)
- solubility thermodynamic at 24 h [15]: 56 µg/mL (≈ 102 µM)
- fraction unbound [16]: ≤ 0.01
- solubility thermodynamic at 24 h [17]: 1320 µg/mL (≈ 2410 µM)
- Stability [18]: Unstable
- half-life (in vivo [19]): 2.6 h
- solubility thermodynamic at 24 h [20]: 57 µg/mL (≈ 104 µM)
- IC50 [21]: 0.398 µM
- IC50 [22]: > 10 µM
- pXC50 [23]: 5.1
Structure (SMILES): COc1cccc2c1c(NS(=O)(=O)c1ccc(Cl)s1)nn2Cc1cccc(CNC(=O)C(C)(C)O)c1
- Activity (Rattus norvegicus): Non-toxic
- Activity (Salmonella typhimurium): Non-toxic
- Activity (Oryctolagus cuniculus): Non-toxic
